core dimer inh = blocks dimerization of HCV core protein. TR-FRET GST/Flag-core106 dimerization, 1536-well. inhibition, % at 5 µM. 300,000 tested, 0.33% active;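 active means inhibition above the mean of all tested compounds plus 3 SD, set per screening campaign, cut at about 45% in these data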
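System: GST-tagged and Flag-tagged HCV core protein residues 1-106 / Input: core106 proteins, GST 13.5 nM and Flag 17 nM / Buffer or medium: KF-containing HEPES buffer, pH 7.45, DTT, CHAPS, BSA / Probe or stimulus: Eu-anti-GST and XL665-anti-Flag labelled anti-tag antibodies / Schedule: 4 h, 22.5 °C incubation / Technique: TR-FRET 671 and 617 nm emission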
ALR H2O2 inh = blocks human ALR sulfhydryl oxidase activity | purified ALR, DTT oxidation, H2O2 HRP-luminol luminescence | inhibition, % (no concentration beside the values) | 290,000 tested, 3.8% active;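 active means mean replicate inhibition above about 79%, with every replicate also reaching it, limit read from the data; inconclusive means only one of the two criteria met; inactive means mean below limit and not every replicate reaching it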
Target sequence (P55789 whole entry, looked up): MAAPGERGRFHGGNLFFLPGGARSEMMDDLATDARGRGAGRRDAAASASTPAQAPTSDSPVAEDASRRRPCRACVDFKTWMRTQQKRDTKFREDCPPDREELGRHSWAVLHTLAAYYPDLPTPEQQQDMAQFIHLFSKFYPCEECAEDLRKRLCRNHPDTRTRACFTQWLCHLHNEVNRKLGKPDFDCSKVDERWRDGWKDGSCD
HSF1 activator = increases HSF-1 driven luciferase reporter signal; NIH3T3-HGL HSF-1 luciferase reporter, MG132, 8 h; 100% = twice DMSO control signal; activation, % at 9 µM; 300,000 tested, 1.7% active; AID 504408;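 active means mean replicate activation of at least 50% with a set share of replicates each reaching 50%; inconclusive means only one of those two conditions met; inactive means mean below 50% and too few replicates reaching it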;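 further: 0% = median of the neutral control wells and 100% = twice that signal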
HSF1 inhib = HSF1 inhibition; activity change, negative = inhibition, % at 7.5 µM (by protocol); AID 2098; NIH3T3-HGL HSE-luciferase, MG132-induced, luminescence 8 h; active compounds read low; 300,000 tested, 0.77% active;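 active means more than half of replicate wells show activity change below -50%, luminescence cut by over half; inconclusive means some wells, but at most half, below -50%; inactive means no replicate well below -50%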;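 further: luciferase reports HSF-1 transcriptional activity via heat shock element; 0% = median of DMSO wells and -100% = zero luminescence signal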
AI-2 QS modul = modulators of Vibrio harveyi AI-2 quorum sensing system. Vibrio harveyi JMH597 AI-2 luminescence/OD600 ratio, 9 h; active compounds read low; strain lacks LuxN and CqsS sensors; 0 = neutral-control median. activity change, % at 7.5 µM. 300,000 tested, 0.4% active; in the data active means activity change below about -75%, passing the limit was not always enough; inconclusive means no clear call, values can overlap the other calls;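 further: luminescence divided by OD600 gain over 9 h not by final OD600 alone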
PHOSPHO1 block = blocks human PHOSPHO1 phosphatase activity; inhibition, % at 13.3 µM; 290,000 tested, 1.1% active; recombinant PHOSPHO1, absorbance phosphatase assay; in the data active means inhibition above about 60%
Target sequence (Q8TCT1 whole entry, looked up): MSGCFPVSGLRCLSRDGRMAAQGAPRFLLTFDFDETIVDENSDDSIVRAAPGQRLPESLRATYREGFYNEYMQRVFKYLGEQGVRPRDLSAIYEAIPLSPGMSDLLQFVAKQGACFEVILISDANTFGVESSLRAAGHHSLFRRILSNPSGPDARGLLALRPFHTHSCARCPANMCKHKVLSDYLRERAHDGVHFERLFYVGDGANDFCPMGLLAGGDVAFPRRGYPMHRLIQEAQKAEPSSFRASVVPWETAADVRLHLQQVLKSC
The depositor's hits bear a star; ? = inconclusive; . = not tested or not shown. Compounds with a hit are over-represented: about 6.8% of the library has one in this group of screens.

SMILES	core dimer inh	ALR H2O2 inh	HSF1 activator	HSF1 inhib	AI-2 QS modul	PHOSPHO1 block
Cn1ccc(C(=O)NC(=S)Nc2ccc([N+](=O)[O-])cc2O)n1	.	15.4	.	.	31.5	12.3
Cc1ccc(CSc2ccc(S(=O)(=O)N3CCCC3)cn2)cc1	.	-3.6	.	.	.	.
Clc1ccc(C2=Nn3c(nnc3-c3n[nH]c4c3CCC4)SC2)cc1	18.2	-10.7	-2.8	1.7	15.2	73.3*
CCOc1ccccc1N(C)S(=O)(=O)c1ccc2c(c1)N(C(C)=O)CCO2	-12.6	46.7	-15.4	-4.8	0.3	32.9
COc1cccc(C(=O)O/N=C(\N)Cc2ccc(Cl)cc2)c1	-2.1	-17.9	18.8	15.6	-92.4*	-2.4
O=C(CCCC(=O)c1ccccc1)Nc1ccc(O)cc1	-7.0	88.4*	1.1	2.5	17.0	.
CSC1=NC2(CCCCC2)C2=C(CCCC2)N1	0.3	-3.4	13.6	-6.6	6.0	101.2*
Cc1nc2c(cc1C(=O)N/N=C/c1ccc(O)c(O)c1)c(=O)n(C)c(=O)n2C	0.4	31.1	-79.4	-73.0*	11.0	3.1
COCCNC(=S)N(CCc1c(C)[nH]c2ccccc12)Cc1cccnc1	8.1	97.0*	-1.2	-0.2	4.9	19.9
C/C(N)=C(/C#N)C(=O)CN1C(=O)NC(Cc2c[nH]c3ccccc23)C1=O (configuration not stated)	-9.4	.	6.9	4.0	6.3	22.7
O=C(O)CN1C(=O)/C(=C\c2cccc(OCc3ccc(Cl)cc3Cl)c2)SC1=S	.	98.5*	9.6	-1.8	16.7	-26.4
COc1ccc(/C=C2\SC(=S)N(NC(=O)c3csc4c3CCCC4)C2=O)cc1	43.4	-2.1	-20.8	-6.5	0.8	71.7*
Cc1ccc(-c2nc(C)sc2CC(=O)OCC(=O)Nc2ccc(F)c(Cl)c2)cc1	0.4	-6.8	-9.5	-5.5	10.9	.
CNCc1c(OCc2ccccc2)ccc2ccccc12	1.9	-37.1	5.3	-6.1	10.3	34.0
Cc1nn2c(CN(C(=O)COc3ccccc3)c3ccccc3)nnc2c2ccccc12	9.9	.	0.9	-8.7	12.6	-4.4
Cc1ccc(-c2nn3cnnc3c3ccccc23)cc1	4.2	2.5	-5.7	-0.6	21.8	8.0
Cn1cc(SCC(=O)Nc2nccs2)c2ccccc21	-21.6	97.7*	3.3	-3.5	32.0	38.3
Cc1ccccc1OCC(=O)NCCCNC(=O)c1ccco1	3.4	-19.3	4.4	4.0	10.8	16.0
O=C(CNC(=O)c1cccs1)OCC(=O)c1ccccc1	3.5	-3.9	-10.9	-2.4	9.7	7.8
O=C(c1ccco1)N1CCN(C(=O)c2cc(-c3ccccn3)nc3ccc(Cl)cc23)CC1	76.2*	.	7.6	-1.5	13.4	10.5
Cn1c(=Nc2ccc(N3CCOCC3)cc2)ccc2ccccc21	-4.3	99.2*	-7.7	-11.0	19.8	95.7*
O=C1CC(c2ccccc2)Sc2ccccc2N1 (configuration not stated)	-1.1	93.7*	5.0	6.6	20.7	-44.6
COC(=O)c1c(N2C(=O)Nc3ccccc3N2O)sc2c1CCCC2	12.2	9.0	5.2	-6.7	0.6	3.2
O=C(c1ccco1)N1CCCC(Nc2ccc3c(c2)OCCO3)C1 (configuration not stated)	-4.1	98.5*	19.4	19.7	0.8	-1.9
CNC(=S)N(CCc1c(C)[nH]c2ccc(C)cc12)Cc1cccnc1	5.9	.	12.3	0.8	-0.4	20.2
SMILES	core dimer inh	ALR H2O2 inh	HSF1 activator	HSF1 inhib	AI-2 QS modul	PHOSPHO1 block
Cc1ccc(NC(=O)CSc2nnc(C3CC3)n2N)cc1S(=O)(=O)N1CCOCC1	7.1	-11.3	15.4	-3.5	18.8	-14.1
CCS(=O)(=O)NC(C)C(c1cccs1)N1CCN(c2ccc(F)cc2)CC1 (configuration not stated)	-0.2	.	-7.9	0.8	9.2	42.3
O=C(CSc1ccc(-c2ccc(Cl)cc2)nn1)Nc1ccc2c(c1)OCCO2	8.3	-21.6	26.0	-0.7	23.5	-14.7
CCOC(=O)COc1ccc(/C=C2/C(=O)NN(c3ccc(F)cc3)C2=O)cc1OC	-11.3	65.0	-13.1	-1.0	-4.0	13.0
COc1ccccc1N1CCN(CCCC(=O)c2ccc(F)cc2)CC1	-11.3	64.0	-5.2	4.3	-2.4	-5.4
CC1(C)C2CCC1(CS(=O)(=O)NCc1ccc(Cl)cc1Cl)C(=O)C2 (configuration not stated)	-1.9	-1.5	7.4	-1.8	15.3	19.0
CCc1c(C)[nH]n(-c2ccc(Oc3ccccc3)c(S(=O)(=O)O)c2)c1=O	4.2	99.4*	.	.	.	65.4*
O=S(=O)(Nc1ccc(S(=O)(=O)Nc2ccccc2)cc1)c1ccccc1	2.8	.	18.0	-1.1	15.5	-3.6
COc1cc(C2(c3ccc(O)c(OC)c3)C(=O)Nc3c(C)cc(Br)cc32)ccc1O	2.1	79.7*	7.6	-2.1	-8.4	.
COc1cc(NC(=O)C2=C(N3CCOCC3)/C(=C\c3ccc(Br)cc3)CC2)cc(OC)c1OC	10.7	-29.9	96.8*	72.1	22.3	6.0
O=C(C#Cc1cccc([N+](=O)[O-])c1)c1ccccc1	16.0	11.8	96.7*	61.5	-55.1	25.8
ClCC1=Nc2cccc3cccc(c23)N1	-30.9	99.1*	-3.4	-2.7	-4.4	19.9
CCCOC(=O)c1ccc(NC(=O)CSC2=Nc3ccccc3C3CC=NN23)cc1 (configuration not stated)	4.2	97.5*	6.6	4.4	8.8	3.9
O=C(CCCn1c(=O)oc2ccccc21)NNC(=O)COc1ccc(F)cc1	.	-6.4	.	.	.	.
Cc1cc(=O)oc2c(N)c(O)ccc12	-19.7	96.5*	1.8	2.6	36.6	39.6
CC(=O)c1ccc(N/N=C2/CCCNC2=O)cc1	-5.7	99.4*	29.5	20.4	3.2	43.0
Cc1onc(-c2ccccc2Cl)c1C(=O)NC(=S)Nc1ccccc1C(N)=O	-3.0	94.7*	13.4	5.7	-17.0	-1.5
Cc1ccccc1-c1nc(CS(=O)(=O)CC(=O)NCc2ccc(F)cc2)c(C)o1	-8.5	-17.3	18.2	29.5	6.7	17.6
CCN1/C(=C/c2ccc3cc(C)ccc3[n+]2CC)Sc2cc(C)ccc21	.	.	.	.	.	-111.9
CC(C)CN1C(=O)c2ccc(C(=O)Nc3ccccc3C(=O)O)cc2C1=O	-5.0	80.7*	-1.8	-11.7	-18.5	9.7
COc1cccc(NC(=O)C2CC(=O)n3cnnc3S2)c1 (configuration not stated)	-4.5	4.9	.	.	.	102.9*
O=C(O)CC(NC(=O)c1cccc([N+](=O)[O-])c1)c1ccc2c(c1)OCO2 (configuration not stated)	-10.1	-7.1	25.4	-0.6	13.7	-21.8

High-throughput results as filed in PubChem.
